Reference: ChEMBL document CHEMBL1124794, “Synthesis, chemistry, and antineoplastic activity of alpha-halopyridinium salts: potential pyridone prodrugs of acylated vinylogous carbinolamine tumor inhibitors” (J Med Chem, 1990)
Several values for one entry are separate records, joined by “and”; a condition that tells them apart may be missing. Equal entries are not always repeated.

What was measured:
[1] = test system: L1210; test: In vivo activity against murine L1210 tumor system at the dose of 25 mg/kg, activity expressed as body weight difference; format: functional, Mus musculus
Method in brief: (§1)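 L1210 lymphocytic leukemia: ascitic fluid with ca. 10^6 cells injected ip into CD2F1 mice. Dosing started 24 h after inoculation and was repeated daily for five doses in total, from solutions or suspensions made fresh each day. Toxicity day survivors were scored on day 5. Body weight difference is day 5 minus day 1. %T/C is based on median survival time versus controls.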

[2] = test system: L1210; test: In vivo activity against murine L1210 tumor system at the dose of 50 mg/kg, activity expressed as KE; format: functional, Mus musculus; method in brief: as §1
[3] = In vivo activity against murine M5076 tumor system at the dose of 25 mg/kg, activity expressed as body weight difference; format: functional, Mus musculus
Method in brief: (§2)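 M5076: ascitic fluid with ca. 10^6 cells inoculated ip into CD2F1 mice. Dosing started 24 h after inoculation and was then given every 4 days for four doses in total, from solutions or suspensions made fresh each day. Toxicity day survivors were scored on day 5. Body weight difference is day 14 minus day 1. %T/C is based on median survival time versus controls.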

[4] = Half life at the buffer concentration of 0.10 M.; format: ADME
Method in brief: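 α-Fluoropyridinium hydrolysis to pyridone in phosphate buffer at 0.02, 0.05 or 0.10 M, pH 6.5 or 8.0, ionic strength […] °C. Pyridinium UV absorbance maximum followed with time to give pseudo-first-order kobs and half-life.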

[5] = test system: P388; test: In vivo activity against P388 Lymphocytic Leukemia in CD2F1 mice at the dose of 12.5 mg/kg, activity expressed as body weight difference; format: functional, Mus musculus
Method in brief: (§3)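 CD2F1 mice were inoculated with ascitic fluid holding ca. 10^6 P388 cells. Drug was given daily from 24 h after inoculation, from solutions or suspensions made fresh each day, some as a saline suspension. TDS is survivors/initial animals on day 5. BWD is body weight on day 5 minus day 1. %T/C compares median survival of treated and control mice.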

[6] = In vivo activity against murine M5076 tumor system at the dose of 25 mg/kg, activity expressed as TDS; 10/10; format: functional, Mus musculus; method in brief: as §2
[7] = Effect of pH on the hydrolysis of pyridinium Moity in 0.05 M buffer concentration at the pH 7.0; format: ADME
Method in brief: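 Pyridinium salt in 0.05 M phosphate buffer, pH 6.0–8.0 (set by pH meter), ionic strength 0.25 M, 25 °C. Decrease in the pyridinium UV absorbance maximum followed over time to give pseudo-first-order kobs and half-life.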

[8] = test system: L1210; test: In vivo activity against murine L1210 tumor system at the dose of 50 mg/kg, activity expressed as %T/C.; format: functional, Mus musculus; method in brief: as §1
[9] = Effect of Ionic strength (0.10 M NaCl)on the hydrolysis of pyridinium Moity in 0.02 M buffer concentration, pH 7.4,25 degree C; format: ADME
Method in brief: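 Pyridinium salt in 0.02 M phosphate buffer, pH 7.4, 25 °C, with NaCl varied 0.10–1.0 M. Loss of the pyridinium chromophore's UV absorbance maximum (conversion to pyridone) followed over time. Pseudo-first-order kobs and half-life derived from that decay.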

[10] = test system: P388; test: In vivo activity against P388 Lymphocytic Leukemia in CD2F1 mice at the dose of 25 mg/kg, activity expressed as body weight difference; format: functional, Mus musculus; method in brief: as §3
[11] = Half life at the concentration of 0.02 M.; format: ADME
[12] = Effect of phosphate buffer on carbamate hydrolysis in acetonitrile-water at the concentration of 0.01 M on pH 3.0, 25 degree C.; format: ADME; settings: in the assay text read “citrate buffer” for “phosphate buffer”
Method in brief: (§4)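 Bis-carbamate in acetonitrile–water (1:1), 25 ± 0.1 °C. Citrate buffer at pH 3.0 or phosphate buffer at pH 7.4, at 0.01, 0.025 or 0.05 M, ionic strength 0.136 (KCl). Kinetics followed by HPLC as the decrease in bis-carbamate peak area. The regression slope of ln(area0/areat) vs time gave pseudo-first-order kobs. Duplicates averaged.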

[13] = Half life at the buffer concentration of 0.025 M.; format: ADME; method in brief: as §4
[14] = Effect of pH on carbamate hydrolysis in 0.05 M buffer concentration at the pH 10.0, 25 degree C.; format: ADME
Method in brief: (§5)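 Bis-carbamate in acetonitrile–water (1:1; buffer added to a 0.5 mg/mL acetonitrile solution), 0.05 M buffer, ionic strength 0.136 (KCl), 25 ± 0.1 °C. Buffers: phosphate pH 2.0; citrate pH 3.0–3.5; succinate pH 4.0; acetate pH 5.0; phosphate pH 6.0–8.0; borate pH 9.0; carbonate pH 10.0. HPLC bis-carbamate peak-area loss, ln(area0/areat) vs time slope = kobs. Duplicates averaged.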

[15] = In vivo activity against murine M5076 tumor system at the dose of 100 mg/kg, activity expressed as %T/C.; format: functional, Mus musculus; method in brief: as §2
[16] = Half life at the pH 4.0; format: ADME; settings: buffer; method in brief: as §5
[17] = test system: L1210; test: In vivo activity against murine L1210 tumor system at the dose of 166.7 mg/kg, activity expressed as body weight difference; T-C; format: functional, Mus musculus; method in brief: as §1
[18] = test system: L1210; test: In vivo activity against murine L1210 tumor system at the dose of 100 mg/kg, activity expressed as body weight difference; T-C; format: functional, Mus musculus; method in brief: as §1
[19] = test system: P388; test: In vivo activity against P388 Lymphocytic Leukemia in CD2F1 mice at the dose of 100 mg/kg, activity expressed as TDS; 5/6; format: functional, Mus musculus; method in brief: as §3
[20] = Effect of pH on carbamate hydrolysis in 0.05 M buffer concentration at the pH 6.0, 25 degree C.; format: ADME; method in brief: as §5
[21] = test system: L1210; test: In vivo activity against murine L1210 tumor system at the dose of mg/kg, activity expressed as %T/C.; format: functional, Mus musculus; method in brief: as §1
[22] = In vivo activity against murine M5076 tumor system at the dose of 60 mg/kg, activity expressed as TDS; 10/10; format: functional, Mus musculus
[23] = In vivo activity against murine M5076 tumor system at the dose of 60 mg/kg, activity expressed as body weight difference; T-C; format: functional, Mus musculus
[24] = test system: P388; test: In vivo activity against P388 Lymphocytic Leukemia in CD2F1 mice at the dose of 200 mg/kg, activity expressed as TDS; 6/6; format: functional, Mus musculus; method in brief: as §3
[25] = In vivo activity against murine M5076 tumor system at the dose of 21.6 mg/kg, activity expressed as %T/C.; format: functional, Mus musculus; method in brief: as §2
[26] = In vivo activity against murine M5076 tumor system at the dose of 60 mg/kg, activity expressed as %T/C.; format: functional, Mus musculus
[27] = Half life at the pH 2.0; format: ADME; settings: buffer; method in brief: as §5
[28] = test system: L1210; test: In vivo activity against murine L1210 tumor system at the dose of 36 mg/kg, activity expressed as TDS; 6/6; format: functional, Mus musculus; method in brief: as §1
[29] = test system: L1210; test: In vivo activity against murine L1210 tumor system at the dose of 36 mg/kg, activity expressed as body weight difference; T-C; format: functional, Mus musculus; method in brief: as §1
[30] = test system: L1210; test: In vivo activity against murine L1210 tumor system at the dose of 36 mg/kg, activity expressed as KE; format: functional, Mus musculus; method in brief: as §1
[31] = test system: L1210; test: In vivo activity against murine L1210 tumor system at the dose of 21.6 mg/kg, activity expressed as TDS; 6/6; format: functional, Mus musculus; method in brief: as §1
[32] = test system: L1210; test: In vivo activity against murine L1210 tumor system at the dose of 166.7 mg/kg, activity expressed as KE; format: functional, Mus musculus; method in brief: as §1
[33] = Half life at the concentration of 0.05 M.; format: ADME

Compound `CC(C)NC(=O)OCc1c(COC(=O)NC(C)C)c(-c2cc[n+](C)c(F)c2)n2c1CCC2.[I-]` has a BWD [1] of 0.6 g, a KE [2] of -1.94 and a BWD [3] of 0.4 g. For the same compound, the T1/2 [4] was 50.3 min and 19.25 min, the BWD [5] was -1.3 g and the TDS [6] was 10. It also gave a K obs [7] of 0.0208 min⁻¹, a T/C [8] of 118% and a K obs [9] of 0.024 min⁻¹. For the same compound, the BWD [10] was -1 g and the half-life [11] was 133 min.
Work on `CC(C)NC(=O)OCc1c(COC(=O)NC(C)C)c(-c2ccn(C)c(=O)c2)n2c1CCC2` yielded a K obs [12] of 0.0349 min⁻¹, a half-life [13] of 51.9 min and a K obs [14] of 0.0133 min⁻¹. It also gave a T/C [15] of 122%, a half-life [16] of 46.7 min and a BWD [17] of -3.8 g. For the same compound, the BWD [18] was -4.2 g, the TDS [19] was 5 and the K obs [20] was 0.0135 min⁻¹. It also gave a T/C [21] of 135%, a TDS [22] of 10 and a BWD [23] of 0.9 g. It also gave a TDS [24] of 6, a T/C [25] of 107% and a T/C [26] of 114%. For the same compound, the half-life [27] was 2.11 min, the TDS [28] was 6 and the BWD [29] was -0.3 g. For the same compound, the KE [30] was -0.86, the TDS [31] was 6 and the KE [32] was -2.29. It also gave a half-life [33] of 22.8 min.
